Data as given in ChEMBL document CHEMBL3611998, “Syntheses and studies of new forms of N-sulfonyloxy β-lactams as potential antibacterial agents and β-lactamase inhibitors” (Bioorg Med Chem, 2015).
Activity calls are given as the source filed them. The rule behind the calls is not given here.

How the values were obtained:
[1] = Inhibition of beta-lactamase PAM-2035 (unknown origin) using nitrocefin substrate incubated for 10 mins
Micrococcus luteus [2] = test: Antimicrobial activity against Micrococcus luteus ATCC 10240 assessed as very unclear inhibition zone at 2 mM incubated for 20 hrs by agar diffusion assay; type: functional; details: ATCC 10240, 20 h, read-out: DIZ
How it was run: (§1)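 The test solution was made as 20 mM in DMSO and diluted 10-fold in MeOH to 2 mM. Overnight LB cultures were adjusted to a 0.5 McFarland standard ([…] in 0.9% saline), and 0.1 mL was seeded into 34 mL Mueller-Hinton No. 2 agar at 47–50 °C. 50 μL was placed in 9.0 mm wells. Plates were incubated at 37 °C for 20 h, and inhibition zone diameters were measured by caliper.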

Pseudomonas aeruginosa [3] = test: Antimicrobial activity against Pseudomonas aeruginosa K799/61 at 2 mM incubated for 20 hrs by agar diffusion assay; type: functional; details: K799/61, 20 h, read-out: DIZ; how it was run: as §1
Pseudomonas aeruginosa [4] = test: Antimicrobial activity against wild type Pseudomonas aeruginosa K799 at 2 mM incubated for 20 hrs by agar diffusion assay; type: functional; details: K799, 20 h, read-out: DIZ; how it was run: as §1
Mycolicibacterium vaccae [5] = test: Antimicrobial activity against Mycobacterium vaccae IMET 10670 assessed as unclear inhibition zone at 2 mM incubated for 48 hrs by agar diffusion assay; type: functional; details: IMET 10670, 48 h, read-out: DIZ
How it was run: (§2)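 Seeded-agar well diffusion: 2 mM test solution (from 20 mM DMSO stock, diluted 10-fold in MeOH), 50 μL per 9.0 mm well. Inoculum was 0.1 mL of a 0.5 McFarland saline suspension ([…]) in 34 mL Mueller-Hinton No. 2 agar. Incubation was at 37 °C for 48 h, with plates photographed after 3 days. Zone diameters were measured by caliper.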

[6] = Inhibition of beta-lactamase KPC-2 (unknown origin) using nitrocefin substrate incubated for 10 mins
How it was run: (§3)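 Enzyme was preincubated with inhibitor at rt for 10 min in 50 mM sodium phosphate pH 7 with 0.1 mg/mL BSA. Inhibitor was tested at final concentrations of 160 μM to 3 nM (1:3 series, 8 points). Nitrocefin was then added at 50 μM, and hydrolysis was followed as OD 495 nm over time.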

Burkholderia dolosa = test: Antimicrobial activity against Burkholderia dolosa at 2 mM incubated for 20 hrs by agar diffusion assay; type: functional; details: read-out: DIZ; how it was run: as §1
[7] = Inhibition of beta-lactamase AmpC (unknown origin) using nitrocefin substrate incubated for 10 mins; how it was run: as §3
Acinetobacter baumannii [8] = test: Antimicrobial activity against Acinetobacter baumannii ATCC 17961 at 2 mM incubated for 20 hrs by agar diffusion assay; type: functional; details: for zone of inhibition at 2000 µM: ATCC 17961, 20 h, read-out: DIZ; how it was run: as §1
Bacillus spizizenii [9] = test: Antimicrobial activity against Bacillus subtilis ATCC 6633 at 2 mM incubated for 20 hrs by agar diffusion assay; type: functional; details: ATCC 6633, 20 h, read-out: DIZ; how it was run: as §1
Escherichia coli [10] = test: Antimicrobial activity against Escherichia coli DC2 at 2 mM incubated for 20 hrs by agar diffusion assay; type: functional; details: for zone of inhibition at 2000 µM: DC2, 20 h, read-out: DIZ; how it was run: as §1
[11] = Inhibition of beta-lactamase SHV-12 (unknown origin) using nitrocefin substrate incubated for 10 mins
How it was run: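 SHV-12 was added as 50 μL of a 0.111 mg/mL solution and preincubated for 10 min at rt with inhibitor (final 160 μM to 3 nM, 1:3 dilutions). Buffer was 50 mM sodium phosphate pH 7 with 0.1 mg/mL BSA. Reaction was started with 10 μM nitrocefin and followed as OD 495 nm over time.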

Staphylococcus aureus [12] = test: Antimicrobial activity against Staphylococcus aureus SG511 at 2 mM incubated for 20 hrs by agar diffusion assay; type: functional; details: for zone of inhibition at 2000 µM: SG511, 20 h, read-out: DIZ; how it was run: as §1
[13] = Inhibition of beta-lactamase OXA-48 (unknown origin) using nitrocefin substrate incubated for 10 mins; how it was run: as §3
[14] = Inhibition of beta-lactamase NDM1 (unknown origin) using imipenem substrate incubated for 10 mins
How it was run: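 NDM-1 was added as 50 μL of a 0.110 mg/mL solution and preincubated with inhibitor (final 160 μM to 3 nM, 8-point 1:3 series) for 10 min at rt. Buffer was 50 mM sodium phosphate pH 7 with 0.1 mg/mL BSA. 10 μM imipenem was then added, and its disappearance was monitored over time.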

[15] = Inhibition of beta-lactamase CTX-M-14 (unknown origin) using nitrocefin substrate incubated for 10 mins; how it was run: as §3
Escherichia coli [16] = test: Antimicrobial activity against Escherichia coli DC0 at 2 mM incubated for 20 hrs by agar diffusion assay; type: functional; details: for zone of inhibition at 2000 µM: DC0, 20 h, read-out: DIZ; how it was run: as §1
Mycolicibacterium vaccae [17] = test: Antimicrobial activity against Mycobacterium vaccae IMET 10670 assessed as very unclear inhibition zone at 2 mM incubated for 48 hrs by agar diffusion assay; type: functional; details: IMET 10670, 48 h, read-out: DIZ; how it was run: as §2
Micrococcus luteus [18] = test: Antimicrobial activity against Micrococcus luteus ATCC 10240 assessed as unclear inhibition zone at 2 mM incubated for 20 hrs by agar diffusion assay; type: functional; details: ATCC 10240, 20 h, read-out: DIZ; how it was run: as §1
Staphylococcus aureus [19] = test: Antimicrobial activity against Staphylococcus aureus SG511 assessed as unclear inhibition zone at 2 mM incubated for 20 hrs by agar diffusion assay; type: functional; details: SG511, 20 h, read-out: DIZ; how it was run: as §1
Micrococcus luteus [20] = test: Antimicrobial activity against Micrococcus luteus ATCC 10240 at 2 mM incubated for 20 hrs by agar diffusion assay; type: functional; details: for zone of inhibition at 2000 µM: ATCC 10240, 20 h, read-out: DIZ; how it was run: as §1
Mycolicibacterium vaccae [21] = test: Antimicrobial activity against Mycobacterium vaccae IMET 10670 at 2 mM incubated for 48 hrs by agar diffusion assay; type: functional; details: for zone of inhibition at 2000 µM: IMET 10670, 48 h, read-out: DIZ; how it was run: as §2
[22] = Inhibition of beta-lactamase VIM-1 (unknown origin) using nitrocefin substrate incubated for 10 mins
Escherichia coli [23] = test: Antimicrobial activity against Escherichia coli DC2 assessed as very very unclear inhibition zone at 2 mM incubated for 20 hrs by agar diffusion assay; type: functional; details: DC2, 20 h, read-out: DIZ; how it was run: as §1
Bacillus spizizenii [24] = test: Antimicrobial activity against Bacillus subtilis ATCC 6633 assessed as unclear inhibition zone at 2 mM incubated for 20 hrs by agar diffusion assay; type: functional; details: ATCC 6633, 20 h, read-out: DIZ; how it was run: as §1
Acinetobacter baumannii [25] = test: Antimicrobial activity against Acinetobacter baumannii ATCC 17961 assessed as unclear inhibition zone at 2 mM incubated for 20 hrs by agar diffusion assay; type: functional; details: ATCC 17961, 20 h, read-out: DIZ; how it was run: as §1
Bacillus spizizenii [26] = test: Antimicrobial activity against Bacillus subtilis ATCC 6633 assessed as very unclear inhibition zone at 2 mM incubated for 20 hrs by agar diffusion assay; type: functional; details: ATCC 6633, 20 h, read-out: DIZ; how it was run: as §1
Staphylococcus aureus [27] = test: Antimicrobial activity against Staphylococcus aureus SG511 assessed as very unclear inhibition zone at 2 mM incubated for 20 hrs by agar diffusion assay; type: functional; details: SG511, 20 h, read-out: DIZ; how it was run: as §1

SMILES | zone of inhibition at 2000 µM (Pseudomonas aeruginosa [3]) [mm] | zone of inhibition at 2000 µM (Pseudomonas aeruginosa [4]) [mm] | zone of inhibition at 2000 µM (Burkholderia dolosa) [mm] | zone of inhibition at 2000 µM (Acinetobacter baumannii [8]) [mm] | zone of inhibition at 2000 µM (Bacillus spizizenii [9]) [mm] | zone of inhibition at 2000 µM (Staphylococcus aureus [12]) [mm] | zone of inhibition at 2000 µM (Escherichia coli [16]) [mm] | zone of inhibition at 2000 µM (Escherichia coli [10]) [mm] | zone of inhibition at 2000 µM (Micrococcus luteus [20]) [mm] | zone of inhibition at 2000 µM (Mycolicibacterium vaccae [21]) [mm] | zone of inhibition at 2000 µM (Escherichia coli [23]) [mm] | diameter of the inhibition zone (DIZ) (Staphylococcus aureus [12]) | also measured
CC(C)c1cc(C(C)C)c(S(=O)(=O)ON2C(=O)CC2CBr)c(C(C)C)c1 (centres undefined) | 0 | 0 | 0 | 0 | 0 | 0 | 0 | – | – | – | – | – | Ki [1]: > 160 µM; zone of inhibition at 2000 µM (Micrococcus luteus [2]): 19 mm; zone of inhibition at 2000 µM (Mycolicibacterium vaccae [5]): 14 mm; Ki [6]: > 160 µM; Ki [7]: > 160 µM; diameter of the inhibition zone (DIZ) (Escherichia coli [10]): Active; Ki [11]: > 160 µM; Ki [13]: > 160 µM; Ki [14]: > 160 µM; Ki [15]: > 160 µM
O=C1CC(CBr)N1OS(=O)(=O)c1cccc2ccccc12 (centres undefined) | 0 | 0 | 0 | 0 | 12 | – | 0 | 0 | – | – | – | – | zone of inhibition at 2000 µM (Mycolicibacterium vaccae [17]): 16 mm; Ki [1]: > 160 µM; Ki [6]: > 160 µM; Ki [7]: > 160 µM; zone of inhibition at 2000 µM (Micrococcus luteus [18]): 13.5 mm; Ki [11]: 0.198 µM; zone of inhibition at 2000 µM (Staphylococcus aureus [19]): 14 mm; Ki [13]: 4.67 µM; Ki [14]: > 160 µM; Ki [15]: > 160 µM
O=C1CC(CBr)N1OS(=O)(=O)c1ccc2ccccc2c1 (centres undefined) | 0 | 0 | 0 | 0 | 13 | 13 | 0 | – | 12 | 17 | 15 | – | Ki [1]: > 160 µM; Ki [6]: > 160 µM; Ki [7]: > 160 µM; Ki [11]: 0.19 µM; Ki [22]: > 160 µM; Ki [13]: > 160 µM; Ki [14]: > 160 µM; Ki [15]: > 160 µM; zone of inhibition at 2000 µM (Bacillus spizizenii [24]): 17 mm
Cc1ccc(S(=O)(=O)ON2C(=O)CC2Cn2cc(CNC(=O)c3cc(C(F)(F)F)ccc3Cl)nn2)cc1 (centres undefined) | 0 | 0 | 0 | – | – | – | 0 | 0 | – | 0 | – | Active | zone of inhibition at 2000 µM (Micrococcus luteus [18]): 13 mm; zone of inhibition at 2000 µM (Acinetobacter baumannii [25]): 13 mm; zone of inhibition at 2000 µM (Bacillus spizizenii [24]): 13 mm
Cc1ccc(S(=O)(=O)ON2C(=O)CC2CBr)cc1 (centres undefined) | 0 | 0 | 0 | – | – | – | 0 | – | – | – | 13 | Active | zone of inhibition at 2000 µM (Mycolicibacterium vaccae [5]): 17 mm; diameter of the inhibition zone (DIZ) (Micrococcus luteus [20]): Active; diameter of the inhibition zone (DIZ) (Acinetobacter baumannii [8]): Active; zone of inhibition at 2000 µM (Bacillus spizizenii [26]): 11 mm
O=C1CC(CBr)N1OS(=O)(=O)c1cccs1 (centres undefined) | 0 | 0 | 0 | 0 | 0 | 0 | 0 | – | 0 | 0 | 16 | – | –
O=C1CC(CBr)N1OS(=O)(=O)c1ccc([N+](=O)[O-])cc1[N+](=O)[O-] (centres undefined) | 0 | 0 | 0 | 0 | 22 | – | 0 | – | – | 32 | 15 | – | zone of inhibition at 2000 µM (Micrococcus luteus [2]): 16 mm; zone of inhibition at 2000 µM (Staphylococcus aureus [27]): 23 mm; zone of inhibition at 2000 µM (Staphylococcus aureus [19]): 14 mm
O=C1CC(CBr)N1OS(=O)(=O)c1ccc([N+](=O)[O-])cc1 (centres undefined) | 0 | 0 | 0 | 11 | 14 | – | 0 | – | 0 | 0 | 14 | Active | –
Cc1ccc(S(=O)(=O)ON2C(=O)CC2CSC2=NCCS2)cc1 (centres undefined) | 0 | 0 | 0 | 0 | 0 | – | 0 | – | 0 | – | 14 | Active | diameter of the inhibition zone (DIZ) (Mycolicibacterium vaccae [21]): Active
CN(C)c1cccc2c(S(=O)(=O)ON3C(=O)CC3CBr)cccc12 (centres undefined) | 0 | 0 | 0 | 0 | 0 | 13 | – | – | 12 | 16 | 14 | – | diameter of the inhibition zone (DIZ) (Escherichia coli [16]): Active
CCOC(=O)c1cn(CC2CC(=O)N2OS(=O)(=O)c2ccc(C)cc2)nn1 (centres undefined) | 0 | 0 | 0 | 0 | – | 0 | 0 | 0 | 0 | 0 | – | – | zone of inhibition at 2000 µM (Bacillus spizizenii [26]): 15 mm
COc1ccc(S(=O)(=O)ON2C(=O)CC2CBr)cc1 (centres undefined) | 0 | 0 | 0 | 0 | – | 0 | 0 | – | 0 | – | 15 | – | zone of inhibition at 2000 µM (Mycolicibacterium vaccae [5]): 17 mm; zone of inhibition at 2000 µM (Bacillus spizizenii [26]): 11 mm
Cc1ccc(S(=O)(=O)ON2C(=O)CC2Cn2cc(CNC(=O)c3ccccc3)nn2)cc1 (centres undefined) | 0 | 0 | 0 | 0 | 0 | 0 | 0 | 0 | 0 | 0 | – | – | –
